Assay results taken from the M2OR odorant receptor database.

What was measured:
Settings in all cases: stereoisomer not certain
[1] = target: T1, OR10H3 (Homo sapiens) (UniProt O60404)
T1 sequence (whole entry): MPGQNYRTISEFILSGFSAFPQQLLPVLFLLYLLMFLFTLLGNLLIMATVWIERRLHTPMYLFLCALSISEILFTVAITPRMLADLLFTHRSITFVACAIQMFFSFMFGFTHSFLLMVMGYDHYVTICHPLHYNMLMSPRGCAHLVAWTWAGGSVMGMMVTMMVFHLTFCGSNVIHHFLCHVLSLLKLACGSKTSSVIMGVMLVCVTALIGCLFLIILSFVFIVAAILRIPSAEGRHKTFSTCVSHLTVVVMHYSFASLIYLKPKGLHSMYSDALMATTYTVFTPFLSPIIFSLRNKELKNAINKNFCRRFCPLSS
Method in brief: (§1)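 Each receptor–molecule pair is labelled responsive or non-responsive (inactive) according to whether the original authors judged the measured signal statistically different from baseline. The data were taken from the main text and supplementary material of published papers and checked for typos and inconsistencies. Assay methods differed by source, with transient luciferase assays in mammalian cell lines being common.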

[2] = target: T2, OR10H4 (Homo sapiens) (UniProt Q8NGA5)
T2 sequence (whole entry): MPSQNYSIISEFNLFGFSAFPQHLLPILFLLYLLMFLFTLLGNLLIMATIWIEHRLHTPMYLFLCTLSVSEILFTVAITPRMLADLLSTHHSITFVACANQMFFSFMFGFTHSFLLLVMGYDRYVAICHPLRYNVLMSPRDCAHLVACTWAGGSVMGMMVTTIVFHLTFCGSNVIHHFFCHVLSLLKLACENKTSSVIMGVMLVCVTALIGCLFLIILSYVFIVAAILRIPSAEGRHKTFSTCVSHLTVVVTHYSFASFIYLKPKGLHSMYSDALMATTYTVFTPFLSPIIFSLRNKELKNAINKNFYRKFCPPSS
Method in brief: as §1

[3] = target: T3, OR10H5 (Homo sapiens) (UniProt Q8NGA6)
T3 sequence (whole entry): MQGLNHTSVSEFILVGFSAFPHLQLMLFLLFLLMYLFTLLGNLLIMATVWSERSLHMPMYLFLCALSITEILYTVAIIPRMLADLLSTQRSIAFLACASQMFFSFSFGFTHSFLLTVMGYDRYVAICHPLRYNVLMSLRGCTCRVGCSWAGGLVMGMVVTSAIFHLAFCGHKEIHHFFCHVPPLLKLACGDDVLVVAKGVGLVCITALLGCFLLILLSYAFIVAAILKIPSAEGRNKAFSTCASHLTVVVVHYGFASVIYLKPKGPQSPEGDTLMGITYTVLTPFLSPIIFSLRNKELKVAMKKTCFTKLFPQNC
Method in brief: as §1

[4] = target: T4, OR10J1 (Homo sapiens) (UniProt P30954)
T4 sequence (whole entry): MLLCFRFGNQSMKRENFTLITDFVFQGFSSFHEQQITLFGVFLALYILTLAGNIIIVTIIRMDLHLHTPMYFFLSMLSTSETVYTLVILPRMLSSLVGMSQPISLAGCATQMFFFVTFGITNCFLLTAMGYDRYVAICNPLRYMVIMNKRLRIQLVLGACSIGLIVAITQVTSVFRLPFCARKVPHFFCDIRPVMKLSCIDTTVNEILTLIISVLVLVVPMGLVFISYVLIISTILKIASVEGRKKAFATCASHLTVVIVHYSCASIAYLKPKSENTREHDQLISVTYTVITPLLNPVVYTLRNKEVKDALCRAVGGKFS
Method in brief: as §1

[5] = target: T5, OR10J3 (Homo sapiens) (UniProt Q5JRS4)
T5 sequence (whole entry): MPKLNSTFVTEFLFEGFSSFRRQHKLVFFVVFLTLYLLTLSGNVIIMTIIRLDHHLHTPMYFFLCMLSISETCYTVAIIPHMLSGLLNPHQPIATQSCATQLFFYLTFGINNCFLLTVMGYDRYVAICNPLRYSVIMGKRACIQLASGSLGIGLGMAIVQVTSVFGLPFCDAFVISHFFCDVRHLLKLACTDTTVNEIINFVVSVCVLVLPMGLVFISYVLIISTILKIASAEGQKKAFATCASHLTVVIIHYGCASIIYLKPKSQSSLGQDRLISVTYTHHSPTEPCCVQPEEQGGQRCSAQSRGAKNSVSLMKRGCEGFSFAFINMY
Method in brief: as §1

[6] = target: T6, OR10J5 (Homo sapiens) (UniProt Q8NHC4)
T6 sequence (whole entry): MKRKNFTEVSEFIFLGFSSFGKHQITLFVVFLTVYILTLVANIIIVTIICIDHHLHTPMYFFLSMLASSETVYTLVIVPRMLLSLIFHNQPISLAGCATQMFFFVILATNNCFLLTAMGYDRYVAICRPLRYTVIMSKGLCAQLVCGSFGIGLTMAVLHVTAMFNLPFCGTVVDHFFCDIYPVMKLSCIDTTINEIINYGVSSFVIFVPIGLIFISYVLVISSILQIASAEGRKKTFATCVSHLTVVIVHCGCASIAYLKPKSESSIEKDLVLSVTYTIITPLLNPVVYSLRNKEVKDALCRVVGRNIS
Method in brief: as §1

[7] = target: T7, OR10K1 (Homo sapiens) (UniProt Q8NGX5)
T7 sequence (whole entry): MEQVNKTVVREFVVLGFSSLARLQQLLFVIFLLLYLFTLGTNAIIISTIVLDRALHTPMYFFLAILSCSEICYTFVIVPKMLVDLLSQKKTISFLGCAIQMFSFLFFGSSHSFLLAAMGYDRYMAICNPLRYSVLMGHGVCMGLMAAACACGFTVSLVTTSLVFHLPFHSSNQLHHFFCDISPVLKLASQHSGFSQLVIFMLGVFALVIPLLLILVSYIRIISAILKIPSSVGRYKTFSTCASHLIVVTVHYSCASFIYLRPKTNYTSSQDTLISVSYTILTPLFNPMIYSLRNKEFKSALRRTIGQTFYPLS
Method in brief: as §1

[8] = target: T8, OR10P1 (Homo sapiens) (UniProt Q8NGE3)
T8 sequence (whole entry): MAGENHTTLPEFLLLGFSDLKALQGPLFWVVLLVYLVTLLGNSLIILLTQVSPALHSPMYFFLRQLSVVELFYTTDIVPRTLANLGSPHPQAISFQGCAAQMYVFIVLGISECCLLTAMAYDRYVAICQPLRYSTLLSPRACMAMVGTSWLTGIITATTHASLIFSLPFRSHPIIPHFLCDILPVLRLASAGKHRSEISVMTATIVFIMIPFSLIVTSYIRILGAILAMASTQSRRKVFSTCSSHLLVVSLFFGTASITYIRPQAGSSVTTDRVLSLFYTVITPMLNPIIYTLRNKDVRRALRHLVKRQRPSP
Method in brief: as §1

[9] = target: T9, OR10Q1 (Homo sapiens) (UniProt Q8NGQ4)
T9 sequence (whole entry): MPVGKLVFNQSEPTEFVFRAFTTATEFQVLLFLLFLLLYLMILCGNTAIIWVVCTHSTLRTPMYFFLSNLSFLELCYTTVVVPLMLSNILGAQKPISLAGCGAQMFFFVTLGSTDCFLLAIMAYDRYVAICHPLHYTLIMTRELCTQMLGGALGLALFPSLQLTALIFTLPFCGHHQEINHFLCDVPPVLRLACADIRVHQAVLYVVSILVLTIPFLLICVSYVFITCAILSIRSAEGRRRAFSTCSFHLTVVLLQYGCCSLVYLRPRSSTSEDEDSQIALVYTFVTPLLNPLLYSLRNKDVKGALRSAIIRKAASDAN
Method in brief: as §1

Measured: odorant receptor agonist call;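 note: active if original authors judged signal statistically different from baseline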

CCC1OC(=O)C(O)=C1C (centres undefined)
inactive: [1] | [2] | [3] | [4] | [5] | [6] | [7] | [8] | [9]
